SENP8 block-1 – SENP8 (human) protease inhibition; Q96LD8; recombinant SENP8, Nedd8 substrate fluorescence; inhibition, % at 20 µM; 360,000 compounds, 0.64% hits; in the data active = inhibition mostly above about 40%, no sharp cut-off; inactive = mostly below about 27%
SENP8 block-2 – blocks the human protease SENP8; inhibition, % at 10 µM; 330,000 compounds, 1.2% hits; Q96LD8; purified SENP8, Z-RLRGG-aminoluciferin cleavage, luminescence; in the data active = inhibition above about 50%
SENP6 inh – inhibitors of human SENP6 protease | inhibition, % at 10 µM | 330,000 compounds, 1.8% hits | AID 2599 | Recombinant SENP6 catalytic domain, aminoluciferin luminescence | Q9GZR1;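 active = inhibition above about 50% at the single tested dose, limit read from the data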;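 note: plate controls were DMSO wells with enzyme for no effect and DMSO wells lacking enzyme for full effect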
Target sequence (Q9GZR1 628-1112 limits assumed): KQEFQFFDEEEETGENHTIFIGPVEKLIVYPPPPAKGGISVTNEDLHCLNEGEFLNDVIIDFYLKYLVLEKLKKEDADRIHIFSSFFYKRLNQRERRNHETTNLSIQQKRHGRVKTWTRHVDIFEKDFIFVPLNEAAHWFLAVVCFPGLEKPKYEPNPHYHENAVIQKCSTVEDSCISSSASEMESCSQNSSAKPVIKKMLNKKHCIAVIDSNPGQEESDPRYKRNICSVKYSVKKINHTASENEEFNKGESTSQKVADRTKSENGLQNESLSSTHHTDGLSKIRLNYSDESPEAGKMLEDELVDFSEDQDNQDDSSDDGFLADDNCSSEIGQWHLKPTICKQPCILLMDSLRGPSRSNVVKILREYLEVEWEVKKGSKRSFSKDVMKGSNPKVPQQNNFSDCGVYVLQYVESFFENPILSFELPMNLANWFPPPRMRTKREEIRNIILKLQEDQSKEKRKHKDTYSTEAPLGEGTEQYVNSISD
Apaf-1 inh – inhibitors of human Apaf-1 apoptosome | inhibition, % at 20 µM | O14727 | reconstituted apoptosome caspase-3 activity, DEVD-Rh110 fluorescence | 330,000 compounds, 0.71% hits; active = inhibition of at least 40% at 20 µM;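 note: plate controls were DMSO wells for no effect and DEVD-CHO caspase inhibitor wells for full effect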
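System – cell-free apoptosome with Apaf-1, procaspase-3 and caspase-9 · Buffer or medium – pH 7.5 Hepes buffer with CHAPS, BSA, DTT · Also added – cytochrome c with DEVD-Rh110 · Times – 30 min compound preincubation, 50 min activation, room temperature · Technique – Rh110 fluorescence intensity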
UBC13 inh – blocks human UBC13 polyubiquitin chain formation; 330,000 compounds, 0.47% hits; inhibition, % at 20 µM; AID 485273; TR-FRET; in the data active = inhibition above about 45%, passing the limit was not always enough
Target sequence (P61088 whole entry, looked up): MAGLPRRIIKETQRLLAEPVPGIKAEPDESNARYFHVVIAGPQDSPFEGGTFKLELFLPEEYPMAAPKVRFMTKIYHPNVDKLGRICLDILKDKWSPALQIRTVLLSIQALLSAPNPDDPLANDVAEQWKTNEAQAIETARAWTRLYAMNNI
SENP7 inh – inhibitors of human SENP7 protease | 330,000 compounds, 1.5% hits | Q9BQF6 | inhibition, % at 5 µM | recombinant SENP7, Z-RLRGG-aminoluciferin luminescence, 40 min;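 active = inhibition above about 50% at the single test dose, limit read from the data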;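 note: plate controls were DMSO with enzyme for no effect and no enzyme buffer wells for full effect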
SENP8 conf – human SENP8 inhibition, confirmed | 6,200 compounds, 40% hits | shares compounds with SENP7 inh | inhibition, % at 12.5 µM | Recombinant SENP8, Z-RLRGG-aminoluciferin luminescence, 60 min | AID 488912;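 active = mean inhibition across replicates above about 50%, limit read from the data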
SENP6 confirm – confirmation of human SENP6 protease inhibitors. 6,200 compounds, 58% hits. recombinant SENP6, Z-RLRGG-aminoluciferin luminescence. AID 488915. shares compounds with SENP7 inh. inhibition, % at 12.5 µM
SENP7 conf – confirmation of human SENP7 protease inhibitors. shares compounds with SENP7 inh. recombinant SENP7, Z-RLRGG-aminoluciferin luminescence, 40 min. inhibition, % at 12.5 µM. 6,200 compounds, 69% hits
Casp3 select – inhibits human caspase-3 in SENP selectivity test; shares compounds with SENP7 inh; purified caspase-3, Z-DEVD-aminoluciferin luminescence, 60 min; inhibition, % at 12.5 µM; 6,200 compounds, 60% hits; AID 488918;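 active = mean inhibition above about 50%, limit read from the data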;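 note: plate controls were enzyme with DMSO for no effect and wells without caspase-3 for full effect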
Luc interf – luminescence interference (SENP counter-screen). shares compounds with SENP7 inh. Pre-incubated SENP8/Z-RLRGG-aminoluciferin, luciferase luminescence interference. inhibition, % at 12.5 µM. 6,200 compounds, 39% hits. AID 488919;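 active = mean inhibition above about 50% when retested at one dose, limit read from the data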;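 note: plate controls were DMSO wells with completed reaction for no effect and substrate without enzyme for full effect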
* marks the source's active call; other numbers are inactive results; ? = inconclusive; . = no result shown. This is a sample that favours compounds with a hit; in the whole collection about 3.1% have one here.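 Rule for the calls, unless noted: active = mean inhibition above about 50% in the one-dose retest (limit read from the data); inactive = the rest.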

SMILES	SENP8 block-1	SENP8 block-2	SENP6 inh	Apaf-1 inh	UBC13 inh	SENP7 inh	SENP8 conf	SENP6 confirm	SENP7 conf	Casp3 select	Luc interf
CN1OC[C@@H]2CN(S(=O)(=O)c3cc(Cl)cc(Cl)c3)[C@H](c3ccc(-c4ccc(C#N)cc4)cc3)C[C@@H]21	15	.	.	.	.	.	.	.	.	.	.
c1ccc([C@H]2CN3C(=N2)Sc2ccccc23)cc1	14	89*	93*	3	6	88*	93*	93*	100*	88*	92*
COC(=O)C1(C(=O)OC)c2ncccc2N(S(=O)(=O)c2ccc(C)cc2)C1CC(=O)c1ccccc1 (stereo not drawn)	19	.	.	.	.	.	.	.	.	.	.
COc1cccc(NC(=O)c2ccc(NC(=O)C(C)(C)C)cc2)c1	27	37	73*	4	-12	72*	71*	66*	86*	82*	70*
O=[N+]([O-])c1ccccc1N/N=C\c1ccccc1Cl	36	84*	91*	4	-52	97*	16	17	7	56*	3
Cc1ccc(Cl)cc1N1CCN(S(C)(=O)=O)CC1	3	-6	4	-3	-7	67*	4	6	14	9	5
O=C(O)c1c2c(nc3ccccc13)/C(=C/c1ccc(O)cc1)CC2	-398	76*	77*	-2	2	71*	91*	88*	98*	93*	63*
CCc1[nH]c(=S)c(C#N)c(-c2ccccc2)c1C(=O)OC	-1	3	5	15	?	-5	.	.	.	.	.
CC(=O)Nc1sc2c(c1C#N)CCN(Cc1ccccc1)C2	-52	5	1	3	3	12	.	.	.	.	.
COc1cccc(C(=O)Nc2ccc3nc4n(c(=O)c3c2)CCCC4)c1	14	22	53*	0	3	45	25	23	71*	73*	46
Cc1ccc(NC2Sc3ccccc3NC2=O)cc1 (stereo not drawn)	9	53*	77*	12	-28	30	53*	41	68*	57*	55*
C/C(Cl)=C\Cn1c(O)c(N=NC(N)=S)c2cc(Br)ccc21	17	-9	-13	10	-7	-4	.	.	.	.	.
O=C(Nc1ncccc1O)c1ccc(S(=O)(=O)NCc2ccco2)cc1	17	.	.	.	.	.	.	.	.	.	.
C=CCOc1ccc(CNc2ccc3[nH]c(=O)[nH]c3c2)cc1OC	-449	.	.	.	.	.	.	.	.	.	.
COC(=O)C[C@@H]1CC[C@@H](NS(=O)(=O)c2ccccc2OC)[C@@H](CO)O1	20	.	.	.	.	.	.	.	.	.	.
C#CCNC(=O)C[C@@H]1C[C@@]2(C(=O)OC)CCCCC=C2N(Cc2ccc3c(c2)OCO3)C1=O	12	.	.	.	.	.	.	.	.	.	.
O=C(Nc1ccc2[nH]c(=S)sc2c1)Nc1ccccc1F	-6	95*	97*	2	8	99*	99*	100*	104*	98*	90*
Cc1ccccc1-c1nnc(-c2ccccc2C)o1	1	58*	77*	-1	-11	85*	13	29	63*	41	11
N#Cc1cccc(C2CC(OCCF)=CC(=O)O2)c1 (stereo not drawn)	24	.	.	.	.	.	.	.	.	.	.
Cc1ccc(NC(=O)CSc2ccccc2)cc1S(=O)(=O)N1CCCCC1	13	4	7	9	8	3	.	.	.	.	.
COc1cccc(-c2sc3ccc(OC)cc3c2-c2ccc(O)cc2)c1	-104	-7	-6	6	12	6	.	.	.	.	.
CC(C)OC(=O)CC(=O)c1sc2nc3c(cc2c1N)CN(C)CC3	.	1	54*	18	-49	-8	4	4	-7	1	-6
CCOc1ccc(N=Cc2c(O)c3ccccc3oc2=O)cc1	-20	83*	91*	10	2	93*	42	42	56*	38	7
CC1=NN(C(N)=S)C(=O)C1N=Nc1ccc(Br)cc1 (stereo not drawn)	36	92*	96*	-4	-20	74*	26	40	27	40	23
COc1ccc(CN2C(=O)CCCC2(C)c2nc3ccccc3[nH]2)cc1 (stereo not drawn)	11	.	.	.	.	.	.	.	.	.	.
SMILES	SENP8 block-1	SENP8 block-2	SENP6 inh	Apaf-1 inh	UBC13 inh	SENP7 inh	SENP8 conf	SENP6 confirm	SENP7 conf	Casp3 select	Luc interf
O=C(Nc1ccc2c(c1)OCO2)c1c(F)cccc1F	12	-7	29	-23	2	8	.	.	.	.	.
OCCNc1c2ccccc2nc2c(F)c(F)c(F)c(F)c12	-343	.	.	.	.	.	.	.	.	.	.
Cc1ccc(C(=O)O/N=C\c2ccc(N3CCOCC3)c([N+](=O)[O-])c2)cc1	30	-15	-38	-3	-7	-3	.	.	.	.	.
Cc1cccc(-c2nsc(SCC(=O)N3CCCC3)n2)c1	33	49	80*	16	4	67*	59*	65*	87*	77*	55*
Cc1cc(=O)oc(C)c1C(=O)O	2	6	5	-17	18	3	.	.	.	.	.
O=C(NC(=S)Nn1cnc2c(cnn2-c2ccccc2)c1=O)c1ccc(Cl)cc1	10	-3	-12	8	0	6	.	.	.	.	.
O=C(Nc1ccc2c(c1)CN(C(=O)Nc1ccc(F)cc1)CC2)c1ccccn1	-1	.	.	.	.	.	.	.	.	.	.
Nc1[nH]c(C(=O)c2ccccc2)c(-c2cccc3ccccc23)c1C(=O)NCc1ccccc1	4	.	.	.	.	.	.	.	.	.	.
O=C(/C=C/Nc1ccccc1)c1ccccc1	-60	93*	100*	11	-7	96*	90*	96*	101*	96*	54*
CCCCNc1c(-c2ccc(OC)c(SC(C)CC)c2)nc2cnccn12 (stereo not drawn)	-485	.	.	.	.	.	.	.	.	.	.
CCN(CC)S(=O)(=O)c1cc([N+](=O)[O-])ccc1NNC(=O)Nc1ccc(F)cc1	26	-5	8	2	-15	-2	.	.	.	.	.
CN(C)c1ccc(N/C=C/C(=O)c2ccccc2)cc1	28	95*	96*	3	-34	102*	70*	94*	100*	97*	28
CCC(CC)C(C(=O)NCc1ccccc1)N1CCN(C(=O)C2CCCO2)CC1 (stereo not drawn)	16	.	.	.	.	.	.	.	.	.	.
CN1/C(=C/C(=O)c2cccs2)Sc2ccccc21	-284	84*	90*	-3	-16	83*	94*	94*	102*	94*	92*

Source: PubChem BioAssay (Sanford-Burnham Center for Chemical Genomics)
